# Assay results taken from ChEMBL document CHEMBL1159084, “Synthesis and structure-activity relationship of 1,2,4-triazole-containing diarylpyrazolyl carboxamide as CB1 cannabinoid receptor-ligand” (Bioorg Med Chem, 2010).
# pIC50: −log10 of the molar value.
# Target: Cannabinoid receptor 1 (Rattus norvegicus, UniProt P20272)
# Test: Displacement of [3H]CP-55940 from CB1 receptor in Sprague-Dawley rat cerebellar membrane
# Parameters: species or system Cerebellum
# Outline: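 Membranes came from cerebella of male Sprague Dawley rats (200–300 g), homogenized in TME buffer (50 mM Tris–HCl, 1 mM EDTA, 3 mM MgCl2, pH 7.4) and spun at 48,000g for 30 min at 4 °C. They were incubated 1 h at 30 °C in TME with 0.5% fatty-acid-free BSA, then filtered on PEI-soaked GF/B, washed and counted by scintillation. IC50 values are from single determinations.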
# Cannabinoid receptor 1, sequence (P20272 whole entry): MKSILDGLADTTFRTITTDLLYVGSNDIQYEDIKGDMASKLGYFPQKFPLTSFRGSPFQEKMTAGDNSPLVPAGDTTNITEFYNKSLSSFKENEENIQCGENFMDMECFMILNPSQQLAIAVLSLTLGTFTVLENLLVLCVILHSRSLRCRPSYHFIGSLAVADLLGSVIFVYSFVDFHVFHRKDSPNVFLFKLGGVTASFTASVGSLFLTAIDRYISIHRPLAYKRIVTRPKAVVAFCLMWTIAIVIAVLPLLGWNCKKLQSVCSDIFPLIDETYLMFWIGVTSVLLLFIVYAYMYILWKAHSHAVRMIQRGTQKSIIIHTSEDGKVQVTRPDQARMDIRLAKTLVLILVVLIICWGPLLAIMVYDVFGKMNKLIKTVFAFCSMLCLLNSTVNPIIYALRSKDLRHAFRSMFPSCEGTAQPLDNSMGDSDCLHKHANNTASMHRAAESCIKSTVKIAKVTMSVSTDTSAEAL
row,pIC50,SMILES
1,8.22,Cc1cccc(N2CCN(C(=O)c3nn(-c4ccccc4Cl)c(-c4ccc(Cl)cc4)c3Cn3cncn3)CC2)c1C
2,8.18,O=C(NC1CCCCC1)c1nn(-c2ccccc2Cl)c(-c2ccc(Cl)cc2)c1Cn1cncn1
3,8.39,CC(NC(=O)c1nn(-c2ccc(Cl)cc2Cl)c(-c2ccc(Br)cc2)c1Cn1cncn1)C(C)(C)C (configuration not stated)
4,8.28,O=C(NN1CCCCC1)c1nn(-c2ccccc2Cl)c(-c2ccc(Br)cc2)c1Cn1cncn1
5,7.89,C[C@H]1CCCC[C@@H]1NC(=O)c1nn(-c2ccc(Cl)cc2Cl)c(-c2ccc(Cl)cc2)c1Cn1cncn1
6,6.02,CN1CCN(C(=O)c2nn(-c3ccccc3Cl)c(-c3ccc(Cl)cc3)c2Cn2cncn2)CC1
7,7.56,O=C(c1nn(-c2ccc(Cl)cc2Cl)c(-c2ccc(Br)cc2)c1Cn1cncn1)N1CCN(c2ncccn2)CC1
8,8.22,CC(NC(=O)c1nn(-c2ccccc2Cl)c(-c2ccc(Br)cc2)c1Cn1cncn1)C(C)(C)C (configuration not stated)
9,8.42,O=C(NC1CCCCC1)c1nn(-c2ccc(Cl)cc2Cl)c(-c2ccc(Cl)cc2)c1Cn1cncn1
10,8.04,O=C(NC1(c2ccc(Cl)cc2)CC1)c1nn(-c2ccccc2Cl)c(-c2ccc(Cl)cc2)c1Cn1cncn1
11,7.35,O=C(NNC(=O)C1(c2ccc(Cl)cc2)CC1)c1nn(-c2ccc(Cl)cc2Cl)c(-c2ccc(Cl)cc2)c1Cn1cncn1
12,6.72,O=C(NNC(=O)C1CCCCC1)c1nn(-c2ccc(Cl)cc2Cl)c(-c2ccc(Cl)cc2)c1Cn1cncn1
13,8.57,O=C(NC1CCCCCC1)c1nn(-c2ccccc2Cl)c(-c2ccc(Br)cc2)c1Cn1cncn1
14,8.59,CC(NC(=O)c1nn(-c2ccc(Cl)cc2Cl)c(-c2ccc(Cl)cc2)c1Cn1cncn1)c1ccc(Cl)cc1Cl (configuration not stated)
15,7.65,O=C(c1nn(-c2ccccc2Cl)c(-c2ccc(Br)cc2)c1Cn1cncn1)N1CCN(c2ncccn2)CC1
16,7.22,O=C(N[C@H]1CCCC[C@@H]1O)c1nn(-c2ccc(Cl)cc2Cl)c(-c2ccc(Cl)cc2)c1Cn1cncn1
17,7.74,"C[C@@H]1CCCC[C@@H]1NC(=O)c1nn(-c2ccc(Cl)cc2Cl)c(-c2ccc(Cl)cc2)c1Cn1cncn1 (single isomer, unassigned)"
18,8.13,O=C(c1nn(-c2ccc(Cl)cc2Cl)c(-c2ccc(Cl)cc2)c1Cn1cncn1)N1CCN(c2cccc(Cl)c2)CC1
19,8.32,O=C(NC1(C(F)(F)F)CC1)c1nn(-c2ccccc2Cl)c(-c2ccc(Cl)cc2)c1Cn1cncn1
20,8.59,CC(NC(=O)c1nn(-c2ccc(Cl)cc2Cl)c(-c2ccc(Cl)cc2)c1Cn1cncn1)c1ccc(Br)cc1 (configuration not stated)
21,8.66,CC(NC(=O)c1nn(-c2ccc(Cl)cc2Cl)c(-c2ccc(Br)cc2)c1Cn1cncn1)c1ccc(Cl)cc1Cl (configuration not stated)
22,8.31,CC(C)(C)NC(=O)c1nn(-c2ccc(Cl)cc2Cl)c(-c2ccc(Cl)cc2)c1Cn1cncn1
23,8.41,O=C(NC1(C(F)(F)F)CCC1)c1nn(-c2ccc(Cl)cc2Cl)c(-c2ccc(Br)cc2)c1Cn1cncn1
24,8.07,CC(NC(=O)c1nn(-c2ccc(Cl)cc2Cl)c(-c2ccc(Cl)cc2)c1Cn1cncn1)C(C)(C)C (configuration not stated)
25,8.10,CC(C)(C)NC(=O)c1nn(-c2ccccc2Cl)c(-c2ccc(Br)cc2)c1Cn1cncn1
26,8.11,CC(C)(NC(=O)c1nn(-c2ccccc2Cl)c(-c2ccc(Cl)cc2)c1Cn1cncn1)c1ccc(Cl)cc1
27,5.40,CCN1CCCC1CNC(=O)c1nn(-c2ccc(Cl)cc2Cl)c(-c2ccc(Cl)cc2)c1Cn1cncn1 (configuration not stated)
